Among the data in PubChem BioAssay AID1385 (PCMD, 2008) are inhibition values, retold here.

The structures appear in SMILES notation. The whole screen tested about 200,000 compounds, of which about 170 (0.085%) were called active. The list comes from a sample in which actives are over-represented; it also holds similar structures and randomly drawn compounds. Values without a mark were called inactive.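 How the source made its calls: active means inhibition above 40% at the single screening dose; inactive means the rest.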

DNA repair protein RAD51 homolog 1 (Homo sapiens), sequence (Q06609 whole entry, looked up): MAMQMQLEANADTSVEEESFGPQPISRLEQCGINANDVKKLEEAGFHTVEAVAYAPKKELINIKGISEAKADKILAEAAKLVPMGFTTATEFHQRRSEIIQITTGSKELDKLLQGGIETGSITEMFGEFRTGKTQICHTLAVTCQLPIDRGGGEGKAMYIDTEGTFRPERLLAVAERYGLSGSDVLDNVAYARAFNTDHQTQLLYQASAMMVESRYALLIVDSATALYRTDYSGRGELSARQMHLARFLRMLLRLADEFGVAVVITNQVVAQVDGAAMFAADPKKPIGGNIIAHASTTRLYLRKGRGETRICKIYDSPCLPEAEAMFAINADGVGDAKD

The assay addresses DNA repair protein RAD51 homolog 1 (Homo sapiens) (UniProt Q06609). Briefly: human RAD51 strand exchange inhibitors, primary screen, biochemical, fluorescence (AID 1385).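 Further: 0% = DMSO control wells and 100% = blanks with heterologous ssDNA.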 The conditions noted are these: hRad51 DNA strand exchange, fluorescence dequenching; at 10 µM; stronger effect = higher value. Summed up:
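Read-out basis: percent inhibition relative to plate controls and blanks / Assay system: human Rad51 nucleoprotein filaments preassembled on unlabelled ssDNA / Timing: filaments 15 min 37 °C, then compound 30 min / Control set: per-plate controls and blanks / Technique: fluorescence dequenching at 485/520 nm / Compound: 10 µM final, single point / Also added: Fluorescein- and BHQ1-tagged 47-mer duplex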
As usually defined, the inhibition is the relative decrease from the control value, in per cent. For the compound `CNC(=O)c1csc(Cc2c(Cl)sc3ccc(Cl)cc23)n1`, the inhibition is 5.52%.

On to `Cc1c(CCC(=O)O)c(=O)oc2cc3occ(-c4ccccc4)c3cc12`, for which the inhibition is 3.32%.

On to `C/C(CC(=O)NC(C)c1ccccc1)=N\NC(N)=S` (centres undefined), for which the inhibition was 21.4%.

Regarding `COc1ccc(C(=O)O/N=C(\N)Cc2ccc(Cl)cc2Cl)cc1OC`, the inhibition was 1.56%.

`CCOC(=O)COc1nc(C)cc(C(F)(F)F)c1C#N`: the inhibition is -33.8%.

Take `COc1ccc(CN(Cc2ccc(OC)cc2)C(=O)c2cccs2)cc1`: the inhibition was 2.36%.

For the compound `CCOc1cc(NC(=O)c2ccccn2)c(OCC)cc1NC(=O)c1ccc(OC)cc1`, the inhibition was 0.44%.

As for `Cn1nccc1NS(=O)(=O)c1ccc(F)cc1`, the inhibition is -8.74%.

For `COC(=O)c1ccc(COc2cc([N+](=O)[O-])cc3cccnc23)cc1`, the inhibition is -2.29%.

Regarding `COc1ccc(/C(C)=N/N2CCOCC2)c(O)c1`, the inhibition is 16.1%.

On to `O=C(NCCN1CCOCC1)c1ccc2c(c1)N(Cc1ccc(Cl)cc1)CCS2`, for which the inhibition is 22.5%.

Turning to `O=C(c1ccc(F)cc1)n1c(=S)nc2ccccn21`, the inhibition was 15.3%.

Take `O=C(O)c1ccccc1C(=O)Nc1ccccc1[N+](=O)[O-]`: the inhibition was 10.6%.

`COc1ccc(Cn2c(O)c(/C=C3/C=CC=N3)c(=O)[nH]c2=O)cc1`: the inhibition was -6.92%.

As for `Cc1nc(-c2ccccc2)sc1-c1nnc(C2CC2)o1`, the inhibition was 13.8%.

For `CCn1c(SCC(=O)Nc2sc(C)c(C)c2C#N)nnc1C1CC1`, the inhibition was -26.7%.

Take `Cn1cnc(S(=O)(=O)Nc2ccc3c(c2)OCCO3)c1`: the inhibition is 10.8%.

`C/C=C/C(=O)Nc1ccc(N2CCN(c3ccc(C(F)(F)F)cn3)CC2)nc1`: the inhibition is 19.9%.

Consider `COC(=O)[C@H](CC(C)C)NC(=O)N1CCCCC1C` (some centres undefined), for which the inhibition is -6.96%.

For `COc1cc(OC)c(OC)cc1/C=N/Nc1ncnc2c1[nH]c1ccc(C)cc12`, the inhibition is -8.84%.

As for `S=C(NCCc1ccccc1)Nc1ccccc1`, the inhibition is 15.1%.

As to `O=S(=O)(Cc1noc(-c2ccc(OC(F)(F)F)cc2)n1)c1ccc(F)cc1`, the inhibition is -2.58%.

For `Cc1ccnc(NC(=O)c2ccc(NC(=O)c3ccco3)cc2)c1`, the inhibition was -5.85%.

Consider `Fc1ccccc1/C=N/n1c(-c2cccnc2)n[nH]c1=S`, for which the inhibition is 5.39%.

On to `Cc1c(NC(=O)CN2C(=O)C(=O)N(Cc3ccccc3)C2=O)c(=O)n(-c2ccccc2)n1C`, for which the inhibition was 1.05%.

As for `CC(C)(C)c1cc(C(=O)NN)n(Cc2ccc(Cl)cc2Cl)n1`, the inhibition was 9.98%.

As for `Cc1cc(=O)oc2cc(OCC(=O)Nc3nnc(C4CC4)s3)ccc12`, the inhibition was 27.8%.

Turning to `CCOc1cc2c(Cl)ncnc2c(OCC)c1OCC`, the inhibition is -5.3%.

For the compound `O=C1N[C@H](Cc2ccccc2)C(=O)N[C@H]1Cc1cn(S(=O)(=O)c2ccccc2)c2ccccc12`, the inhibition was -3.92%.

As to `COc1cc(N2C(=O)CC3(CCCC3)CC2=O)cc(OC)c1OC`, the inhibition is -3.47%.

As to `CC(C)CC(=O)N/C(N)=N/c1nc2ccccc2s1`, the inhibition was 82.8% (active).

On to `CC1(C)C2CC[C@]3(C)C(CC=C4[C@@H]5C[C@@](C)(CO)CC[C@]5(C(=O)O)CC[C@]43C)[C@@]2(C)CC[C@@H]1O` (some centres undefined), for which the inhibition is 6.09%.

In the case of `Cc1cc(N2CCN(c3ccccc3)CC2)nc(N2CCOCC2)n1`, the inhibition is 26.8%.

For `COc1ccc(CN2CC[C@H]3C=CC[C@@H](C(=O)N4CCOCC4)[C@H]3C2=O)cc1OC`, the inhibition was -2.64%.

Regarding `Nc1scc[n+]1Cc1cccc2cccnc12`, the inhibition is 9.86%.

`CC1Cc2ccccc2N1CC(=O)Nc1ccc(S(N)(=O)=O)cc1` (centres undefined): the inhibition was -6.22%.

In the case of `Cc1nnc(Nc2ccccc2F)s1`, the inhibition was 21.3%.

Turning to `O=C(O)c1ccc(/C=N/Nc2nc(N3CCCCC3)nc(N3CCCCC3)n2)cc1`, the inhibition is 8.17%.

On to `Nc1ccccc1C(=O)NC1CCCCNC1=O` (centres undefined), for which the inhibition was 11.6%.

In the case of `O=C(CCNc1n[nH]c(=O)[nH]c1=O)N/N=C\c1ccc(Br)cc1`, the inhibition was -0.51%.

`CC(OC(=O)c1ccc(NS(=O)(=O)c2ccc3[nH]c(=O)[nH]c3c2)cc1)C(=O)Nc1cccc(Cl)c1Cl` (centres undefined): the inhibition was 1.25%.

Turning to `COc1ccc(NC(=O)CSc2ncnc3[nH]ncc23)cc1`, the inhibition was -5.26%.

As to `O=C(CCl)Nc1cccc(CP(=O)(c2ccccc2)c2ccccc2)c1`, the inhibition was 3.48%.

Consider `CCCN(CCC)S(=O)(=O)c1ccc(C(=O)N2CC3CCC(CC3)C2)cc1`, for which the inhibition is 4.87%.

Consider `Cc1cc(=O)oc2c(C(=O)c3ccccc3)c(OCC(N)=O)ccc12`, for which the inhibition is -5.93%.

For `CCOC(=O)CN(C(=O)COc1nc(C)cc(C)c1C#N)c1ccc(Cl)cc1`, the inhibition was 1.01%.

Turning to `Cn1c(=O)c2c(-c3cccc(Br)c3)c(C#N)c(N)nc2n(C)c1=O`, the inhibition is 4.26%.

Turning to `CC(C)(C)c1cc(NC(=O)NN2CCOCC2)nn1-c1c(Cl)cc(Cl)cc1Cl`, the inhibition is -14%.

For `COC(=O)[C@H](Cc1ccccc1)NC(=O)Nc1ccc(OC)cc1`, the inhibition was 7.38%.

Take `CC(NCc1ccccc1OC1CCCC1)c1ccccc1` (centres undefined): the inhibition was 15.6%.

On to `CC(C)S(=O)(=O)c1csc(NC(=O)Nc2ccc(Cl)cc2)c1Cl`, for which the inhibition was -3.14%.

In the case of `CC(C)c1cc(CN2CCOCC2)cc(C(C)C)c1O`, the inhibition was -12.3%.

Turning to `Cn1c2c(c(=O)n(C)c1=O)C(c1cccc(F)c1)C(C#N)=C(N)O2` (centres undefined), the inhibition is 1.62%.

For `Oc1c(Br)cc(/C=N/NC(=S)NCC2CCCO2)cc1Br` (centres undefined), the inhibition is -9.24%.

With `O=[N+]([O-])C(=c1ccc2c(c1)N1C3=C(CCCC3)CC3CCCCC31N=2)[N+](=O)[O-]` (centres undefined), the inhibition was -20.4%.

Regarding `Cc1nc(-c2ccc(Cl)cc2)sc1C1(C)CC(c2ccc(Br)cc2)=NO1` (centres undefined), the inhibition is -6.72%.

`Cc1cccc(N2CCN(Cc3nc(C4CC4)no3)CC2)n1`: the inhibition was -8.44%.

With `CN(C)S(=O)(=O)c1ccc(Cl)c(NC(=O)COC(=O)CC(NC(N)=O)c2ccc(Cl)cc2)c1` (centres undefined), the inhibition was -44.1%.

As for `CC(=O)c1ccc(NC(=O)C2CC(=O)Nc3nc4ccccc4n32)cc1` (centres undefined), the inhibition was -1.17%.

As for `Clc1ccc(C[n+]2cc(-c3ccc(Cl)cc3)n3c2CCC3)cc1`, the inhibition was 16.8%.

With `CC(=O)NCc1ccc(S(=O)(=O)NC2CCN(Cc3ccccc3)CC2)cc1`, the inhibition was -43.1%.

As for `Cc1cc(C)cc(NC(=O)NC2CCN(CC(=O)Nc3cccc(Cl)c3C)CC2)c1`, the inhibition is -8.77%.

Turning to `COc1ccc(CCn2ccc(O)c(Cc3ccc(Cl)cc3Cl)c2=O)cc1OC`, the inhibition is 43.6% (active).

On to `CCNC(=S)N1CCN(CCN=CC2=C(O)CC(C)(C)CC2=O)CC1`, for which the inhibition was 16.2%.

For `COC(=O)c1ccc(C(NC(=O)OCc2ccccc2)/C(F)=C/[C@@H](C)C(=O)O)cc1` (some centres undefined), the inhibition is -2.27%.

As to `CNC(=S)NNC(=O)c1oc2nc(-c3ccccc3)cc(-c3ccco3)c2c1N`, the inhibition is -38.4%.

For the compound `CCOc1ccc(C2NC(=S)NC3=C2CCc2ccccc23)cc1` (centres undefined), the inhibition was 5.83%.

For the compound `Clc1ccc(C[n+]2cc(-c3ccccc3)n3c2CCC3)cc1`, the inhibition was 18.9%.

Take `CCC(CC)c1nnc(NC(=O)c2nn(C)c(=O)c3ccccc23)s1`: the inhibition is 6.66%.

Turning to `COc1ccc(Cc2nnc(NS(=O)(=O)Cc3ccccc3)s2)cc1`, the inhibition is -0.75%.

Turning to `CC1(C)CCSC(/C=C/c2ccccc2)=N1`, the inhibition is 10.2%.

As for `COCc1cc(=O)[nH]c(-c2ccc(C(F)(F)F)cc2)n1`, the inhibition is 7.88%.

Consider `CSc1sc(C(=O)NNC(=O)c2ccc(Cl)cc2)c2c1C=CCC2`, for which the inhibition was -9.57%.

On to `N#Cc1c(NCCO)ccc([N+](=O)[O-])c1NCCO`, for which the inhibition was 16.9%.

As to `COc1ccccc1Cn1c(CO)nc2ccccc21`, the inhibition was -28.4%.

For the compound `O=C(NNC(=O)c1csc(-c2cccnc2)n1)Nc1ccc(Cl)cc1`, the inhibition was -5.17%.

As to `COc1ccc(/C=N/n2nnnc2N)cc1OC`, the inhibition was -13.6%.

Consider `COCCn1c(SCC(=O)c2[nH]c(C)c(C(C)=O)c2C)nc2ccccc2c1=O`, for which the inhibition was -4.09%.

As to `O=[N+]([O-])c1ccc(N/N=C/c2ccccc2)cc1`, the inhibition was -5.09%.

Take `CN(C)S(=O)(=O)c1ccc(C(=O)NCC(C)(C)N2CCOCC2)cc1`: the inhibition was -11.7%.

As to `Cc1cc(C(=O)OCC(=O)Nc2nccs2)c2ccccc2n1`, the inhibition is -4.52%.

For the compound `CN1CCc2nc(SC(C(=O)O)c3ccccc3)c(C#N)c(-c3cccs3)c2C1` (centres undefined), the inhibition was -22.2%.

On to `O=[N+]([O-])c1cc([N+](=O)[O-])c2cccnc2c1O`, for which the inhibition was 5.92%.

Consider `COc1ccc(CCNC2=CC(=O)CC(C)(C)C2)cc1`, for which the inhibition is 3.57%.

Turning to `Cc1ccc(C(=O)COc2cccc(NC(=O)c3ccco3)c2)cc1`, the inhibition is 89.3% (active).

With `CCC(C)(NC(=O)c1ccccn1)C(=O)NC1CCCCC1` (centres undefined), the inhibition was 14.2%.

With `Cc1cc(C)nc(Nc2n[nH]c(-c3ccccc3N)n2)n1`, the inhibition is 22.9%.

For `CNC1(c2nnnn2-c2c(C)cccc2C)CCOC(C)(C)C1` (centres undefined), the inhibition is 5.82%.

`O=C(Cn1cnc2ccccc2c1=O)Nc1cccc(S(=O)(=O)N2CCCCC2)c1`: the inhibition is 11.5%.

Consider `Cc1ccc(-c2nc(SCC(=O)Nc3ccccc3OC(F)F)c3c(C)c(C(=O)O)sc3n2)cc1`, for which the inhibition was -23.3%.

Regarding `CCCc1c(C(=O)Nc2ccc(F)cc2)cnn1-c1ccccc1`, the inhibition is -9.46%.

`COc1ccccc1-n1cn[nH]c1=S`: the inhibition was 26.3%.

Take `C=CCN1CC(C)/C(=N\O)CC1C` (centres undefined): the inhibition was -1.92%.

In the case of `CC1(C)CC(=O)C=C(Nc2ccccc2)C1`, the inhibition is 8.69%.
